Experimental data collected from several papers.
Protocols differ between the studies behind these lines.
Target: Serine/threonine-protein kinase 3 (STK3, Homo sapiens, UniProt Q13188)
Sequence (Q13188 1-491, as in one of the studies): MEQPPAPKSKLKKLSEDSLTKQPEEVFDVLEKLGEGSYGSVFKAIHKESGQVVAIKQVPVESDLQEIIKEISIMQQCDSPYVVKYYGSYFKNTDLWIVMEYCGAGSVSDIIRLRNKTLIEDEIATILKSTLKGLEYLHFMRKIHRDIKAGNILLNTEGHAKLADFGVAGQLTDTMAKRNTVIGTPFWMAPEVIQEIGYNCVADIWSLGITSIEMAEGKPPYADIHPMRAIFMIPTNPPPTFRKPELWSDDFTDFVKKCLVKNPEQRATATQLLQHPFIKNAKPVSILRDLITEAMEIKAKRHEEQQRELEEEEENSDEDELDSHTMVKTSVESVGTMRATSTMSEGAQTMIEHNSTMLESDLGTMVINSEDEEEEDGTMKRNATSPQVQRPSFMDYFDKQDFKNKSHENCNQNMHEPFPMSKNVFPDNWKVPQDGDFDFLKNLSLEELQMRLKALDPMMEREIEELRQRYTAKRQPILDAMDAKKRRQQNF

SMILES | read-out | method | tested at | remaining binding [%]
CC1CCCN1c1nccc(-c2cnn3ncccc23)n1 (stereo not shown) | binding | – | 1 µM | 100
Cc1cnc(Nc2ccc(C(=O)N3CCC(N4CCCC4)CC3)cc2)nc1-c1cc2ccccc2s1 | binding | competition with immobilised ligand | 1 µM | 75
O=C(Nc1c[nH]nc1C(=O)NC1CCNCC1)c1cc(F)cc(F)c1 | binding | competition with immobilised ligand | 1 µM | 100
COc1cnc(Nc2cccc(S(N)(=O)=O)c2)nc1N1CCN(c2ccccc2)CC1 | binding | competition with immobilised ligand | 1 µM | 95
COc1ccc2c(c1)O[C@@H](c1ccc(OC)c(OC)c1)C[C@H]2NC(=O)C1(c2ccc3c(c2)OC(F)(F)O3)CC1 | cell-free assay | competition with immobilised ligand | 1 µM | 96
COc1cnc(Nc2cccc(S(N)(=O)=O)c2)nc1N1CCN(c2ccccc2)C(=O)C1 | binding | competition with immobilised ligand | 1 µM | 98
Cc1cc(NC(=O)c2cccc(S(F)(F)(F)(F)F)c2)cc(-n2ccn3nc(-c4cccnc4)cc23)c1 | cell-free assay | competition with immobilised ligand | 1 µM | 100
C[C@H]1CCN(c2nccc(-c3cnn4ncccc34)n2)C1 | binding | – | 1 µM | 92
CC(=O)Nc1c(C(C)=O)c(=O)n(C)c2nc(-c3ccc(Cl)cc3Cl)c(-c3ccc(Cl)cc3)cc12 | cell-free assay | competition with immobilised ligand | 1 µM | 100
O=C(NCCCN1CCOCC1)c1ccc(Nc2ncc(Cl)c(-c3ccc(Cl)s3)n2)cc1 | binding | competition with immobilised ligand | 1 µM | 12
CN(C)c1nccc(-c2cnc3ncccn23)n1 | binding | – | 1 µM | 62
C=CC(=O)N1CCC(C(=O)NCC(=O)N2CCN(c3nc(-c4cnc(N)nc4C(F)F)nc(N4CCOCC4)n3)CC2)CC1 | binding | competition with immobilised ligand | 1 µM | 97
N[C@H]1CCN(c2nccc(-c3cnn4ncccc34)n2)C1 | binding | – | 1 µM | 100
C[C@H](c1ccnc(Nc2nc3ccc(-c4cc(N(C)C)ncn4)cc3[nH]2)c1)N1CCN(C(=O)CC(F)(F)F)CC1 | cell-free assay | competition with immobilised ligand | 0.1 µM | 93
CN(C)c1nccc(-c2cnn3ncccc23)n1 | binding | – | 1 µM | 100
Nc1ncc2c(n1)-c1c([nH]c3ccc(C#CC4CC4)cc13)CCCC2 | binding | competition with immobilised ligand | 1 µM | 87
CNC(=O)Nc1ccc2c(c1)[C@@]1(CC2)OC(=O)N(CC(=O)N(Cc2ccc(F)cc2)[C@@H](C)C(F)(F)F)C1=O | cell-free assay | competition with immobilised ligand | 1 µM | 97
CCN1CCN(Cc2ccc(C(=O)Nc3ccc(C)c(Oc4ccc5c(c4)CC(=O)N5)c3)cc2C(F)(F)F)CC1 | binding | competition with immobilised ligand | 1 µM | 14
COc1cc(-c2cn(C3CCc4ccccc4N(CC(F)(F)F)C3=O)nn2)ccc1-n1ccc(C)n1 (stereo not shown) | cell-free assay | competition with immobilised ligand | 1 µM | 84
c1cnn2ncc(-c3ccnc(N4CCC45COC5)n3)c2c1 | binding | – | 1 µM | 81
O=C(NCCCN1CCOCC1)c1ccc(Nc2nccc(-c3cc4ccccc4s3)n2)cc1 | binding | competition with immobilised ligand | 1 µM | 88
C[C@H](c1ccc(F)cc1)N(Cc1cccc(C(=O)O)c1)C(=O)c1cnc2ccccc2c1 | cell-free assay | competition with immobilised ligand | 1 µM | 100
